Reference: ChEMBL document CHEMBL5724801, “EUbOPEN Chemogenomics Library - Multiplex” (2024)
Where “and” joins values, the source holds several entries; their conditions need not be identical. Identical values can stand only once.

System: Fibroblast
Assay: Multiplex assay against human fibroblast
Assay type: toxicity, cell-based
How it was run: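 On a CQ1 microscope at 37°C and 5% CO2, live cells were imaged after compound addition. They had been stained at seeding with Hoechst33342, BioTracker Green Microtubule Cytoskeleton Dye, MitoTracker Red and Annexin V Alexa Fluor 680. CellPathfinder machine-learning gating assigned cells to Hoechst high-intensity objects or normal cells, normal cells to healthy, pyknosed or fragmented nuclei, and pyknosed cells to mitotic or apoptotic. Tubulin, mitochondrial-mass and membrane-permeability phenotypes are per cents of healthy-nucleus cells.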

[1] = 12 h, 1 µM, compound concentration 1 uM
[2] = 12 h, 10 µM, compound concentration 10 uM
[3] = 24 h, 1 µM, compound concentration 1 uM
[4] = 24 h, 10 µM, compound concentration 10 uM
[5] = 48 h, 1 µM, compound concentration 1 uM
[6] = 48 h, 10 µM, compound concentration 10 uM

## Cl.Clc1cc2cc(c1)-c1cnn3ccc(nc13)NCCOCCO2
[1]
  Population Apoptotic (%): 25.93% and 36.11%
  Population Fragmented Nuclei (%): 12.14% and 4.56%
  Population Healthy Nuclei (%): 61.65% and 80.5%
  Population Hoechst High Intensity Objects (%): 0%
  Population Membrane Permeable-Phenotype (%): 11.02% and 2.58%
  Population Mitochondria Different-Phenotype (%): 4.72% and 10.82%
  Population Mitotic Cells (%): 74.07% and 63.89%
  Population Normal (%): 100%
  Population Pyknosed Nuclei (%): 26.21% and 14.94%
  Population Tubulin-Different-Phenotype (%): 11.02% and 23.2%
  Total Cell Count: 206 and 241
[2]
  Population Apoptotic (%): 10.2% and 20.59%
  Population Fragmented Nuclei (%): 10.65% and 5.56%
  Population Healthy Nuclei (%): 66.67% and 78.7%
  Population Hoechst High Intensity Objects (%): 0%
  Population Membrane Permeable-Phenotype (%): 8.33% and 4.71%
  Population Mitochondria Different-Phenotype (%): 12.5% and 18.82%
  Population Mitotic Cells (%): 89.8% and 79.41%
  Population Normal (%): 100%
  Population Pyknosed Nuclei (%): 22.69% and 15.74%
  Population Tubulin-Different-Phenotype (%): 22.22% and 26.47%
  Total Cell Count: 216
[3]
  Population Apoptotic (%): 31.43% and 41.38%
  Population Fragmented Nuclei (%): 12.22% and 6.72%
  Population Healthy Nuclei (%): 71.95% and 82.46%
  Population Hoechst High Intensity Objects (%): 0%
  Population Membrane Permeable-Phenotype (%): 6.29% and 4.52%
  Population Mitochondria Different-Phenotype (%): 3.14% and 6.33%
  Population Mitotic Cells (%): 68.57% and 58.62%
  Population Normal (%): 100%
  Population Pyknosed Nuclei (%): 15.84% and 10.82%
  Population Tubulin-Different-Phenotype (%): 15.09% and 21.72%
  Total Cell Count: 221 and 268
[4]
  Population Fragmented Nuclei (%): 7.39% and 6.93%
  Population Healthy Nuclei (%): 79.13% and 78.79%
  Population Hoechst High Intensity Objects (%): 0%
  Population Membrane Permeable-Phenotype (%): 3.3%
  Population Mitochondria Different-Phenotype (%): 8.79% and 13.74%
  Population Mitotic Cells (%): 90.32% and 69.7%
  Population Normal (%): 100%
  Population Pyknosed Nuclei (%): 13.48% and 14.29%
  Population Tubulin-Different-Phenotype (%): 20.33% and 33.52%
  Total Cell Count: 230 and 231
[5]
  Population Apoptotic (%): 31.03% and 50%
  Population Fragmented Nuclei (%): 12.03% and 5.81%
  Population Healthy Nuclei (%): 75.93% and 90.31%
  Population Hoechst High Intensity Objects (%): 0%
  Population Membrane Permeable-Phenotype (%): 3.28% and 3%
  Population Mitotic Cells (%): 68.97% and 50%
  Population Normal (%): 100%
  Population Pyknosed Nuclei (%): 12.03% and 3.88%
  Total Cell Count: 241 and 258
[6]
  Population Apoptotic (%): 16.67% and 38.89%
  Population Fragmented Nuclei (%): 10.79% and 5.86%
  Population Healthy Nuclei (%): 86.72% and 86.61%
  Population Hoechst High Intensity Objects (%): 0%
  Population Membrane Permeable-Phenotype (%): 1.91% and 6.76%
  Population Mitochondria Different-Phenotype (%): 11% and 9.66%
  Population Mitotic Cells (%): 83.33% and 61.11%
  Population Normal (%): 100%
  Population Pyknosed Nuclei (%): 2.49% and 7.53%
  Population Tubulin-Different-Phenotype (%): 13.88% and 38.65%
  Total Cell Count: 241 and 239

## CCOc1ccccc1C(=O)NCC1(N2CCN(CC)CC2)CCCCC1
[1]
  Population Apoptotic (%): 8% and 22.22%
  Population Healthy Nuclei (%): 51.46% and 68.29%
  Population Hoechst High Intensity Objects (%): 0%
  Population Membrane Permeable-Phenotype (%): 3.41% and 2.98%
  Population Mitochondria Different-Phenotype (%): 3.41% and 11.31%
  Population Mitotic Cells (%): 92% and 77.78%
  Population Normal (%): 100%
  Population Pyknosed Nuclei (%): 29.24% and 25.61%
  Population Tubulin-Different-Phenotype (%): 10.23% and 23.81%
  Total Cell Count: 171 and 246
[2]
  Population Apoptotic (%): 12.35% and 12.82%
  Population Fragmented Nuclei (%): 13.04% and 5.43%
  Population Healthy Nuclei (%): 42.93% and 73.37%
  Population Hoechst High Intensity Objects (%): 0%
  Population Membrane Permeable-Phenotype (%): 5.06% and 9.63%
  Population Mitochondria Different-Phenotype (%): 41.77% and 25.19%
  Population Mitotic Cells (%): 87.65% and 87.18%
  Population Normal (%): 100%
  Population Pyknosed Nuclei (%): 44.02% and 21.2%
  Population Tubulin-Different-Phenotype (%): 65.82% and 80.74%
  Total Cell Count: 184
[3]
  Population Apoptotic (%): 15.79% and 31.25%
  Population Fragmented Nuclei (%): 10.24% and 5.42%
  Population Healthy Nuclei (%): 66.87% and 81.25%
  Population Hoechst High Intensity Objects (%): 0%
  Population Membrane Permeable-Phenotype (%): 1.8% and 4.1%
  Population Mitochondria Different-Phenotype (%): 4.5% and 8.72%
  Population Mitotic Cells (%): 84.21% and 68.75%
  Population Normal (%): 100%
  Population Pyknosed Nuclei (%): 22.89% and 13.33%
  Population Tubulin-Different-Phenotype (%): 12.61% and 24.1%
  Total Cell Count: 166 and 240
[4]
  Population Apoptotic (%): 12.5% and 5.13%
  Population Fragmented Nuclei (%): 13.66% and 11.26%
  Population Healthy Nuclei (%): 62.93% and 71.17%
  Population Hoechst High Intensity Objects (%): 0%
  Population Membrane Permeable-Phenotype (%): 3.1% and 5.06%
  Population Mitochondria Different-Phenotype (%): 45.74% and 22.78%
  Population Mitotic Cells (%): 87.5% and 94.87%
  Population Normal (%): 100%
  Population Pyknosed Nuclei (%): 23.41% and 17.57%
  Population Tubulin-Different-Phenotype (%): 68.22% and 84.81%
  Total Cell Count: 205 and 222
[5]
  Population Apoptotic (%): 21.43% and 23.08%
  Population Fragmented Nuclei (%): 13.04% and 10.42%
  Population Healthy Nuclei (%): 79.35% and 84.17%
  Population Hoechst High Intensity Objects (%): 0%
  Population Membrane Permeable-Phenotype (%): 0.68% and 0.5%
  Population Mitotic Cells (%): 78.57% and 76.92%
  Population Normal (%): 100%
  Population Pyknosed Nuclei (%): 7.61% and 5.42%
  Population Tubulin-Different-Phenotype (%): 8.9% and 21.29%
  Total Cell Count: 184 and 240
[6]
  Population Apoptotic (%): 15.79% and 45.16%
  Population Fragmented Nuclei (%): 15.15% and 7.88%
  Population Healthy Nuclei (%): 76.62% and 79.25%
  Population Hoechst High Intensity Objects (%): 1.28% and 0%
  Population Membrane Permeable-Phenotype (%): 3.39% and 4.71%
  Population Mitochondria Different-Phenotype (%): 27.12% and 15.18%
  Population Mitotic Cells (%): 84.21% and 54.84%
  Population Normal (%): 98.72% and 100%
  Population Pyknosed Nuclei (%): 8.23% and 12.86%
  Population Tubulin-Different-Phenotype (%): 62.15% and 89.01%
  Total Cell Count: 234 and 241
